Data on 1 compound can be found in ChEMBL document CHEMBL3102834, “Discovery of 5-substituted pyrrolo[2,3-d]pyrimidine antifolates as dual-acting inhibitors of glycinamide ribonucleotide formyltransferase and 5-aminoimidazole-4-carboxamide ribonucleotide formyltransferase in de novo purine nucleotide biosynthesis: implications of inhibiting …” (J Med Chem, 2013).

For test [1], the system named is KB. In words: Cytotoxicity against human KB cells expressing human RFC/FRalpha/PCFT after 96 hrs by CellTitre-Blue fluorescence assay in presence of folic acid. The class given is functional, cell-based. A digest of the protocol:
(§1)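 KB cells were grown in FF-RPMI with DFBS and 2 nM LCV, exposed to antifolate (0–1 μM) for 96 h at 37 °C, and read by CellTiter-Blue fluorescence. IC50 was taken from dose–response curves relative to untreated cells. Protection arms added adenosine 60 μM, thymidine 10 μM, AICA 320 μM, or folic acid 200 nM. Means of 3–10 experiments.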

Test [2] concerns KB. In words: Cytotoxicity against human KB cells expressing human RFC/FRalpha/PCFT after 96 hrs by CellTitre-Blue fluorescence assay in presence of thymidine. Format: functional, cell-based. Put shortly:
as §1

Test [3] has as its system KB. In words: Induction of apoptosis in human KB cells assessed as late apoptotic cells at 1 uM after 96 hrs by Annexin V-FITC/7-AAD staining-based flow cytometry (reference value: 2.09%). Format: functional. A general note: A flow cytometer gives signals particle by particle.
The subject of test [4] is KB. In words: Cell cycle arrest in human KB cells after 48 hrs by propidium iodide staining-based flow cytometry. Format: functional. A digest of the protocol:
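KB cells exposed to 1 μM drug for 48 h in FF-RPMI with 10% DFBS and 2 nM LCV, harvested by trypsin and fixed in ice-cold ethanol. Stained with 50 μg/mL PI plus 100 μg/mL RNase for at least 20 min at room temperature in the dark. Flow cytometry counted at least 10 000 events. G1/G0, S, G2/M and sub-G1 fractions were fitted by Watson Pragmatic model.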

Test [5] relates to KB. In words: Cytotoxicity against human KB cells expressing human RFC/FRalpha/PCFT assessed as depletion of ATP pools at 1 uM after 24 hrs by ion-pair HPLC analysis. Format: functional. A digest of the protocol: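 KB cells in FF-RPMI/10% DFBS with 2 mM glutamine and 2 nM LCV were exposed to 1 μM drug for 24 h. They were trypsinized and washed, and nucleotides were extracted. ATP was quantified by reversed-phase ion-pair HPLC on a C18 column. Results are means ± standard errors.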

The test system of test [6] is KB. In words: Induction of apoptosis in human KB cells assessed as early apoptotic cells at 1 uM after 96 hrs by Annexin V-FITC/7-AAD staining-based flow cytometry (reference value: 0.485%). Format: functional.
Test [7] deals with KB. In words: Cell cycle arrest in human KB cells assessed as accumulation at S phase at 1 uM after 96 hrs by propidium iodide staining-based flow cytometry (reference value: 15.9%). Format: functional.
The test system of test [8] is KB. In words: Cell cycle arrest in human KB cells assessed as accumulation at sub-G1 phase at 1 uM after 96 hrs by propidium iodide staining-based flow cytometry (reference value: 3.5%). Format: functional.
Test [9] is described as follows: Cytotoxicity against chinese hamster RT16 cells expressing human FRalpha after 96 hrs by CellTitre-Blue fluorescence assay in presence of folic acid. The class given is functional, cell-based. The note with it: Cricetulus griseus, RT16, 96 h. Put shortly: (§2)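 CHO sublines were grown in FF-RPMI/DFBS; transfectants were maintained with G418. Cells were exposed to antifolate (0–1 μM) for 96 h at 37 °C with 2 nM LCV (RT16) or 25 nM LCV (R2/PCFT4). PC43-10 cells were grown in standard RPMI1640/DFBS instead. FRα specificity was tested by adding 200 nM folic acid. Viable cells were read by CellTiter-Blue fluorescence (ex 560/em 590), and IC50 was taken from dose–response curves; means of 3–10 experiments.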

In test [10] the test system is KB. In words: Induction of apoptosis in human KB cells assessed as necrotic cells at 1 uM after 96 hrs by Annexin V-FITC/7-AAD staining-based flow cytometry (RVB = 7.80%). The class given is functional.
Test [11] can be described thus: Cytotoxicity against chinese hamster PC43-10 cells expressing human RFC after 96 hrs by CellTitre-Blue fluorescence assay. The note with it: Cricetulus griseus, PC43-10, 96 h. The class given is functional, cell-based. Put shortly: as §2
Test [12] deals with KB. In words: Cytotoxicity against human KB cells at 10 uM incubated for 48 hrs followed by compound washout measured after 10 days by colony forming assay. Format: functional, cell-based. Put shortly:
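About 500 KB cells were plated in FF-RPMI/DFBS with 2 nM LCV for 24 h. Drug (0–10 μM) was then added, and exposure is stated as 24 h in Methods and 48 h in the legend. Medium was replaced with drug-free FF-RPMI plus 2 nM LCV for 8–10 days. Colonies were fixed with 5% TCA, stained with 1% methylene blue in borate buffer pH 8.8, and counted; three experiments.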

For test [13], the target named is Folate receptor alpha (Homo sapiens) (UniProt P15328). In words: Displacement of [3H]folic acid from human FRalpha expressed in chinese hamster RT16 cells after 15 mins by scintillation counting analysis. The class given is cell-based. A digest of the protocol:
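FRα-expressing RT16 CHO cells (~1.5 × 10^6) were grown as monolayers. Bound folates were stripped with ice-cold acetate buffer (pH 3.5), then neutralised with HEPES-buffered saline (pH 7.4). Cells were then competed with [3H]folic acid against graded unlabelled ligand. Bound label read by scintillation, normalised to Folin-phenol protein (pmol/mg). Relative affinity = inverse molar ratio for 50% displacement, folic acid set at 1. Three experiments.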

The target in test [14] is Bifunctional purine biosynthesis protein ATIC (Homo sapiens) (UniProt P31939). In words: Inhibition of AICARFTase in human KB cells assessed as accumulation of ZMP at 1 uM after 48 hrs by HPLC analysis. The class given is cell-based. Put shortly: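 KB cells were treated with 1 μM drug for 48 h in FF-RPMI/10% DFBS with 2 nM LCV. Metabolites were extracted with 5% TCA and then ether. They were separated by SAX ion-exchange HPLC using an NH4H2PO4 gradient (5 mM pH 2.8 to 750 mM pH 3.9) over 25 min with detection at 280 nm. ZMP was quantified against a standard curve with an AraCMP internal control; three experiments.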

Test [15] concerns KB. In words: Cytotoxicity against human KB cells expressing human RFC/FRalpha/PCFT after 96 hrs by CellTitre-Blue fluorescence assay. Format: functional, cell-based. Put shortly:
as §1

Test [16] has as its system KB. In words: (§3) Inhibition of GARFTase in human KB cells assessed as incorporation of [14C]-glycine into [14C]-formyl GAR incubated 30 mins prior to [14C]-glycine addition measured after 16 hrs by radiometric assay in presence of azaserin. Format: cell-based. A digest of the protocol: (§4)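 KB cells were preincubated 1 h in folate- and glutamine-free medium with 2 nM LCV and a range of drug concentrations. Azaserine (4 μM final) was added for 30 min, then 2 mM glutamine and [14C(U)]glycine (0.1 mCi/L) for 16 h at 37 °C. TCA extracts were ether-washed and run on AG1×8 anion exchange. [14C]formyl GAR was measured per mg protein, and IC50 was set against DMSO controls; three experiments.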

Test [17] in a line: as §3. Format: cell-based. A digest of the protocol:
as §4

For test [18], the system named is KB. In words: Cell cycle arrest in human KB cells assessed as accumulation at G1/G0 phase at 1 uM after 96 hrs by propidium iodide staining-based flow cytometry (reference value: 67.4%). The class given is functional.

Activity calls are given as the source filed them. The calls are words filed in the database; no cut-off is given here.

Chain of Folate receptor alpha (Homo sapiens) (P15328 25-234 limits assumed): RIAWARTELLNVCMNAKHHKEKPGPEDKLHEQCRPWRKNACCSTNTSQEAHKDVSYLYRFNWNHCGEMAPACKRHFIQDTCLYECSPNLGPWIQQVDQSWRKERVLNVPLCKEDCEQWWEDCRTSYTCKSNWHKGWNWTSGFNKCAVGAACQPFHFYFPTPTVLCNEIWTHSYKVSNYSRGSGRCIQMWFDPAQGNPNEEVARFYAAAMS
Chain of Bifunctional purine biosynthesis protein ATIC (Homo sapiens) (P31939 whole entry, looked up): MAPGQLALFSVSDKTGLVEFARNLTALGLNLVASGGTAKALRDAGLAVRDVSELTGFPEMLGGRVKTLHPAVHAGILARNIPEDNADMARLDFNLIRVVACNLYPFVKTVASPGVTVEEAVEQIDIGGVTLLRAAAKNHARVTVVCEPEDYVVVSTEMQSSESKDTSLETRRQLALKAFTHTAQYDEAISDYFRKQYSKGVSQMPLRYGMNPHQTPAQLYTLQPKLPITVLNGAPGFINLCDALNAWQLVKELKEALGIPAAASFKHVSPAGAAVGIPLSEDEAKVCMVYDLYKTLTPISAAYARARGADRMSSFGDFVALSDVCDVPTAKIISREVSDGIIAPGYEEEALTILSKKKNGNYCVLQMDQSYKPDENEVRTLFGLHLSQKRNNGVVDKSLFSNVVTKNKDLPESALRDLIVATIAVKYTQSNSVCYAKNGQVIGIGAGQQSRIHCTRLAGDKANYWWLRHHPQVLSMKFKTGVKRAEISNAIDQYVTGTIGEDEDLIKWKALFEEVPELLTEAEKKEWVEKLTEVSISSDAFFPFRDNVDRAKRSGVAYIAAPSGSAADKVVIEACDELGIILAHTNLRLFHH

In general, IC50 refers to the midpoint of a concentration-inhibition curve. The inhibition is the share of the control response that was lost under treatment. As for `Nc1nc2[nH]cc(CCCCc3ccc(C(=O)N[C@@H](CCC(=O)O)C(=O)O)cc3)c2c(=O)[nH]1`, the IC50 in test [1] is 700 nM; in test [9], above 1000 nM; in test [11], 56.6 nM; in [15], 12.7 nM; in test [17] it was 29.7 nM. Also, the result in test [2], in test [4], in [12] and in [13] was Active. The Activity in test [3] is 26.7%; in test [6], 33.8%; in test [7], 48.2%; in test [8] it was 36.7%; in test [10], 0.456%; in [18] it was 12.9%. Also, the inhibition at 1 µM in test [5] is above 90%. In [14], the inhibition entry was “Active”. In addition, the inhibition entry in test [16] is “Dose-dependent effect”.
